Test results reported in ChEMBL document CHEMBL3352626, “Synthesis and biological evaluation of novel oxindole-based RTK inhibitors as anti-cancer agents” (Bioorg Med Chem, 2014).
Activity calls are given as the source filed them. The calls are words filed in the database; no cut-off is given here.

Experiments:
[1] = Antiproliferative activity against human HCC827 cells after 72 hrs by MTS assay; assay type: functional, cell-based; details: HCC827, 72 h
Method in brief: (§1)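 Cells at 4 × 10^4 cells/ml, seeded and left overnight, then exposed in triplicate to 30, 10, 3, 1, 0.3 and 0.1 µM compound in DMSO for 72 h at 37 °C under 5% CO2. MTS dye added for 4 h and absorbance read at 490 nm. Inhibition = (1 − OD treated/OD DMSO control) × 100. IC50 derived from the dilution series.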

[2] = biological target: T1, Aurora kinase B (Homo sapiens, UniProt Q96GD4); experiment: Inhibition of recombinant Aur B (unknown origin) at 0.1 uM after 1 hr by microfluidic assay
Method in brief: (§2)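 Caliper microfluidic mobility-shift assay using recombinant kinases from Carna. Enzyme, substrate, ATP (at Km) and compound reacted for 1 h, then stopped with EDTA. Substrate-to-phosphoproduct conversion read on EZ Reader II. Percent inhibition calculated relative to no-enzyme blanks and full-reaction wells, each containing 2.5% DMSO.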

[3] = Antiproliferative activity against human PM8910 cells after 72 hrs by MTS assay; assay type: functional, cell-based; details: PM8910, 72 h; method in brief: as §1
[4] = Cell cycle arrest at G1 phase in human PM8910 cells at 3 to 6 uM after 24 hrs by flow cytometry; assay type: functional, cell-based
Method in brief: (§3)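 Cells seeded in 60 mm plates, treated for 24 h, washed twice in PBS and fixed in ice-cold 75% ethanol. Stained overnight at 4 °C with PI ([…]) containing RNase 180 U/ml, 0.15% Triton X-100 and polyethylene glycol in 4 mmol/l citrate, pH 7.8. DNA content measured by FACScan flow cytometry against a DMSO group. Mean ± SEM of three independent experiments.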

[5] = system: A549; experiment: Antiproliferative activity against human A549 cells after 72 hrs by MTS assay; assay type: functional, cell-based; details: A549, 72 h; method in brief: as §1
[6] = biological target: Platelet-derived growth factor receptor beta (Homo sapiens) (UniProt P09619); experiment: Inhibition of recombinant PDGFRb (unknown origin) at 10 uM after 1 hr by microfluidic assay; method in brief: as §2
[7] = Antiproliferative activity against rat NRK-52E cells after 72 hrs by MTS assay; assay type: cell-based
[8] = biological target: T2, Mast/stem cell growth factor receptor Kit (Homo sapiens, UniProt P10721); experiment: Inhibition of recombinant c-Kit (unknown origin) after 1 hr by microfluidic assay; method in brief: as §2
[9] = Antiproliferative activity against human SGC7901 cells at 10 uM after 72 hrs by MTS assay; assay type: functional, SGC-7901
[10] = biological target: Vascular endothelial growth factor receptor 2 (Homo sapiens) (UniProt P35968); experiment: Inhibition of recombinant KDR (unknown origin) at 1 uM after 1 hr by microfluidic assay; method in brief: as §2
[11] = system: NCI-H1975; experiment: Antiproliferative activity against human NCI-H1975 cells at 10 uM after 72 hrs by MTS assay; assay type: functional
Method in brief: (§4)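 Single-concentration screen. Cells at 4 × 10^4 cells/ml, seeded and incubated overnight, then given 10 µM compound in DMSO for 72 h (37 °C, 5% CO2), with DMSO-only controls. MTS added for 4 h and A490 read. Percent inhibition = (1 − OD490 treated/OD490 control) × 100, from triplicate experiments.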

[12] = Antiproliferative activity against human SKBR3 cells at 10 uM after 72 hrs by MTS assay; assay type: functional, SK-BR-3; method in brief: as §4
[13] = biological target: Vascular endothelial growth factor receptor 2 (Homo sapiens) (UniProt P35968); experiment: Inhibition of recombinant KDR (unknown origin) at 10 uM after 1 hr by microfluidic assay; method in brief: as §2
[14] = biological target: T1, Aurora kinase B; experiment: Inhibition of recombinant Aur B (unknown origin) after 1 hr by microfluidic assay; method in brief: as §2
[15] = system: A549; experiment: Antiproliferative activity against human A549 cells at 10 uM after 72 hrs by MTS assay; assay type: functional
[16] = biological target: T2, Mast/stem cell growth factor receptor Kit; experiment: Inhibition of recombinant c-Kit (unknown origin) at 1 uM after 1 hr by microfluidic assay; method in brief: as §2
[17] = biological target: Epidermal growth factor receptor (Homo sapiens) (UniProt P00533); experiment: Inhibition of recombinant EGFR (unknown origin) at 10 uM after 1 hr by microfluidic assay; method in brief: as §2
[18] = biological target: T3, Serine/threonine-protein kinase Sgk1 (Homo sapiens) (UniProt O00141); experiment: Inhibition of recombinant SGK1 (unknown origin) at 10 uM after 1 hr by microfluidic assay; method in brief: as §2
T3 sequence (whole entry): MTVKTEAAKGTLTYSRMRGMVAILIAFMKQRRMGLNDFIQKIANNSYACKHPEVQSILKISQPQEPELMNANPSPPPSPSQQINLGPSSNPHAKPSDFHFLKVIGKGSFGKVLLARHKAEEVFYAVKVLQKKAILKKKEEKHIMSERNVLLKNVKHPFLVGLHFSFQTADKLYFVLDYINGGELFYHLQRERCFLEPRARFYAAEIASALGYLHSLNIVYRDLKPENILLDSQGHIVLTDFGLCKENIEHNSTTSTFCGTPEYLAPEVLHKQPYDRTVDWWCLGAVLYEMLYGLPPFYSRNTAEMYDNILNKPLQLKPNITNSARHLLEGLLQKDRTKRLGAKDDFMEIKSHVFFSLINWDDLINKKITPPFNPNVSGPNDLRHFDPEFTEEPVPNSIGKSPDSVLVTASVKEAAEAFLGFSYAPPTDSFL

[19] = biological target: Epidermal growth factor receptor (Homo sapiens) (UniProt P00533); experiment: Inhibition of recombinant EGFR (unknown origin) at 0.1 uM after 1 hr by microfluidic assay; method in brief: as §2
[20] = Cell cycle arrest in human PM8910 cells assessed as reduction of cells in S phase at 3 to 6 uM after 24 hrs by flow cytometry; assay type: functional, cell-based; method in brief: as §3
[21] = Antiproliferative activity against human SGC7901 cells after 72 hrs by MTS assay; assay type: functional, cell-based; details: SGC-7901, 72 h; method in brief: as §1
[22] = system: U-251; experiment: Antiproliferative activity against human U251 cells at 10 uM after 72 hrs by MTS assay; assay type: functional; method in brief: as §4
[23] = biological target: T1, Aurora kinase B; experiment: Inhibition of recombinant Aur B (unknown origin) at 1 uM after 1 hr by microfluidic assay; method in brief: as §2
[24] = biological target: Vascular endothelial growth factor receptor 2 (Homo sapiens) (UniProt P35968); experiment: Inhibition of recombinant KDR (unknown origin) at 0.1 uM after 1 hr by microfluidic assay; method in brief: as §2
[25] = Antiproliferative activity against human Bel7402 cells after 72 hrs by MTS assay; assay type: functional, cell-based; details: Bel-7402, 72 h; method in brief: as §1
[26] = Antiproliferative activity against human H460 cells after 72 hrs by MTS assay; assay type: functional, cell-based; details: NCI-H460, 72 h; method in brief: as §1
[27] = Cell cycle arrest at G1 phase in human SGC7901 cells at 3 to 6 uM after 24 hrs by flow cytometry; assay type: functional, cell-based; details: SGC-7901; method in brief: as §3
[28] = Antiproliferative activity against human H460 cells at 10 uM after 72 hrs by MTS assay; assay type: functional, NCI-H460
[29] = biological target: T1, Aurora kinase B; experiment: Inhibition of recombinant Aur B (unknown origin) at 10 uM after 1 hr by microfluidic assay; method in brief: as §2
[30] = Antiproliferative activity against human Bel7402 cells at 10 uM after 72 hrs by MTS assay; assay type: functional, Bel-7402
[31] = system: A549; experiment: Cell cycle arrest in human A549 cells assessed as reduction of cells in S phase at 3 to 6 uM after 24 hrs by flow cytometry; assay type: functional, cell-based; method in brief: as §3
[32] = Cell cycle arrest in human SGC7901 cells assessed as reduction of cells in S phase at 3 to 6 uM after 24 hrs by flow cytometry; assay type: functional, cell-based; details: SGC-7901; method in brief: as §3
[33] = biological target: Platelet-derived growth factor receptor beta (Homo sapiens) (UniProt P09619); experiment: Inhibition of recombinant PDGFRb (unknown origin) at 0.1 uM after 1 hr by microfluidic assay; method in brief: as §2
[34] = biological target: T2, Mast/stem cell growth factor receptor Kit; experiment: Inhibition of recombinant c-Kit (unknown origin) at 0.1 uM after 1 hr by microfluidic assay; method in brief: as §2
[35] = Antiproliferative activity against human PM8910 cells at 10 uM after 72 hrs by MTS assay; assay type: functional
[36] = biological target: T2, Mast/stem cell growth factor receptor Kit; experiment: Inhibition of recombinant c-Kit (unknown origin) at 10 uM after 1 hr by microfluidic assay; method in brief: as §2
[37] = system: A549; experiment: Cell cycle arrest at G1 phase in human A549 cells at 3 to 6 uM after 24 hrs by flow cytometry; assay type: functional, cell-based; method in brief: as §3
[38] = biological target: Platelet-derived growth factor receptor beta (Homo sapiens) (UniProt P09619); experiment: Inhibition of recombinant PDGFRb (unknown origin) at 1 uM after 1 hr by microfluidic assay; method in brief: as §2
[39] = biological target: T3, Serine/threonine-protein kinase Sgk1 (Homo sapiens); experiment: Inhibition of recombinant SGK1 (unknown origin) at 1 uM after 1 hr by microfluidic assay; method in brief: as §2
[40] = Antiproliferative activity against human HCC827 cells at 10 uM after 72 hrs by MTS assay; assay type: functional
[41] = biological target: T3, Serine/threonine-protein kinase Sgk1 (Homo sapiens); experiment: Inhibition of recombinant SGK1 (unknown origin) at 0.1 uM after 1 hr by microfluidic assay; method in brief: as §2
[42] = biological target: Epidermal growth factor receptor (Homo sapiens) (UniProt P00533); experiment: Inhibition of recombinant EGFR (unknown origin) at 1 uM after 1 hr by microfluidic assay; method in brief: as §2

Chain of Platelet-derived growth factor receptor beta (Homo sapiens) (P09619 whole entry): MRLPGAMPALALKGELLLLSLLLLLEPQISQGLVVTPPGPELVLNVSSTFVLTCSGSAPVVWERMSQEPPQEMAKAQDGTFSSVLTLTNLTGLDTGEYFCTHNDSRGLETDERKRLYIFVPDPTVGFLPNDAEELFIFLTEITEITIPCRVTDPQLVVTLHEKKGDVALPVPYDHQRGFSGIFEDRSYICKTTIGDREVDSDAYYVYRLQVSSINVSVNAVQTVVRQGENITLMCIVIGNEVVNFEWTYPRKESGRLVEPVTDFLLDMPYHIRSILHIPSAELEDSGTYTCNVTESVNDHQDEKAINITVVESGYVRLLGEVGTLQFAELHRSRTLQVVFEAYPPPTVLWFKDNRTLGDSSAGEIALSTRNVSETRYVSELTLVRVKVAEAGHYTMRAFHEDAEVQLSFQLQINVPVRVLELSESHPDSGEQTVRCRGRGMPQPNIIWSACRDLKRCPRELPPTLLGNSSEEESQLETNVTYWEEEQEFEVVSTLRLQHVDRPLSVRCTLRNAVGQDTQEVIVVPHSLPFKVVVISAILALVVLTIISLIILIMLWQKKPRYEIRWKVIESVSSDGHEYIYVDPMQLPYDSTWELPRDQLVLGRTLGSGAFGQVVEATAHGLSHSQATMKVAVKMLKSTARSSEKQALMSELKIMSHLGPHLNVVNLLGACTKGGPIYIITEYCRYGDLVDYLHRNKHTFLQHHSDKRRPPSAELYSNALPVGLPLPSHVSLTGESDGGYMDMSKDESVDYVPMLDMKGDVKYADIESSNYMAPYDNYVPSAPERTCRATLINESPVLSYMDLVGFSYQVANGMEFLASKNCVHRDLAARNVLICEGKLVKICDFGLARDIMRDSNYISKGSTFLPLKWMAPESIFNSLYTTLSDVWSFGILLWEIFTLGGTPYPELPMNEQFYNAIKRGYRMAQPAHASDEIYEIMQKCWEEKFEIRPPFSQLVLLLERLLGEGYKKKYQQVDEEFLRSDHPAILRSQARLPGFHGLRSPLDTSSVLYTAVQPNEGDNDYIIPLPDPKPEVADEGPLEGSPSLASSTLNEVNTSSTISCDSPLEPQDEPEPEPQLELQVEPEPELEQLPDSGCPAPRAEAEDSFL
Chain of Epidermal growth factor receptor (Homo sapiens) (P00533 whole entry): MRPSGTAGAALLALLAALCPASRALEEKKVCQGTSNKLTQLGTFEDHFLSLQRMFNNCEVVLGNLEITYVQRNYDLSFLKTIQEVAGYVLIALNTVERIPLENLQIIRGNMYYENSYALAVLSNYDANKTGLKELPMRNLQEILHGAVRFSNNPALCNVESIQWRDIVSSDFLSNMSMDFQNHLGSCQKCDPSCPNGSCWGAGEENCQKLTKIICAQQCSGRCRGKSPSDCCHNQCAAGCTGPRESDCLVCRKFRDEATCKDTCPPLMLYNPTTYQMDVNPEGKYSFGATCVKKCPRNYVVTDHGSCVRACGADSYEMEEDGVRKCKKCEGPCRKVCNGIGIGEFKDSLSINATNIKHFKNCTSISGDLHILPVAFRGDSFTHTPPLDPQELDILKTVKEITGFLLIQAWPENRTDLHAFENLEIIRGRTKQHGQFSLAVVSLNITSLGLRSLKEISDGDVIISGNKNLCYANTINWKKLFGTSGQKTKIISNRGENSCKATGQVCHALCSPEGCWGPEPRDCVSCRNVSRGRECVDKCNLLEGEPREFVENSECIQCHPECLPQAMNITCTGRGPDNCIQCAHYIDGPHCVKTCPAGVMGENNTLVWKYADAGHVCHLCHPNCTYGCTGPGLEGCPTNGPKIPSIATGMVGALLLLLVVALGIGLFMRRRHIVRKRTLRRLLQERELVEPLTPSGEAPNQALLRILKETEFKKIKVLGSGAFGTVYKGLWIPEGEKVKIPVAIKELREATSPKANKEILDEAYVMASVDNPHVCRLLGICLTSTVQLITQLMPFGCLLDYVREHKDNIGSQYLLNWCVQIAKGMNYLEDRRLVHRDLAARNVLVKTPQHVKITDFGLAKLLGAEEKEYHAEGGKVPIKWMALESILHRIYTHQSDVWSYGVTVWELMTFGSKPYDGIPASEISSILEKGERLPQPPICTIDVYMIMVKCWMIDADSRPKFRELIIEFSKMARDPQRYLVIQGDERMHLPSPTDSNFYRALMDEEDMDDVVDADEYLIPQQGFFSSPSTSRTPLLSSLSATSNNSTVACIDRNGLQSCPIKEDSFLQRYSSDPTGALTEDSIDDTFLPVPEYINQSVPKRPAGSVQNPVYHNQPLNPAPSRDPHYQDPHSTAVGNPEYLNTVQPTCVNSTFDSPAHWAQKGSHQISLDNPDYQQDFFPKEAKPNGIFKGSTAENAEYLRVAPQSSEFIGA
Chain of Vascular endothelial growth factor receptor 2 (Homo sapiens) (P35968 whole entry): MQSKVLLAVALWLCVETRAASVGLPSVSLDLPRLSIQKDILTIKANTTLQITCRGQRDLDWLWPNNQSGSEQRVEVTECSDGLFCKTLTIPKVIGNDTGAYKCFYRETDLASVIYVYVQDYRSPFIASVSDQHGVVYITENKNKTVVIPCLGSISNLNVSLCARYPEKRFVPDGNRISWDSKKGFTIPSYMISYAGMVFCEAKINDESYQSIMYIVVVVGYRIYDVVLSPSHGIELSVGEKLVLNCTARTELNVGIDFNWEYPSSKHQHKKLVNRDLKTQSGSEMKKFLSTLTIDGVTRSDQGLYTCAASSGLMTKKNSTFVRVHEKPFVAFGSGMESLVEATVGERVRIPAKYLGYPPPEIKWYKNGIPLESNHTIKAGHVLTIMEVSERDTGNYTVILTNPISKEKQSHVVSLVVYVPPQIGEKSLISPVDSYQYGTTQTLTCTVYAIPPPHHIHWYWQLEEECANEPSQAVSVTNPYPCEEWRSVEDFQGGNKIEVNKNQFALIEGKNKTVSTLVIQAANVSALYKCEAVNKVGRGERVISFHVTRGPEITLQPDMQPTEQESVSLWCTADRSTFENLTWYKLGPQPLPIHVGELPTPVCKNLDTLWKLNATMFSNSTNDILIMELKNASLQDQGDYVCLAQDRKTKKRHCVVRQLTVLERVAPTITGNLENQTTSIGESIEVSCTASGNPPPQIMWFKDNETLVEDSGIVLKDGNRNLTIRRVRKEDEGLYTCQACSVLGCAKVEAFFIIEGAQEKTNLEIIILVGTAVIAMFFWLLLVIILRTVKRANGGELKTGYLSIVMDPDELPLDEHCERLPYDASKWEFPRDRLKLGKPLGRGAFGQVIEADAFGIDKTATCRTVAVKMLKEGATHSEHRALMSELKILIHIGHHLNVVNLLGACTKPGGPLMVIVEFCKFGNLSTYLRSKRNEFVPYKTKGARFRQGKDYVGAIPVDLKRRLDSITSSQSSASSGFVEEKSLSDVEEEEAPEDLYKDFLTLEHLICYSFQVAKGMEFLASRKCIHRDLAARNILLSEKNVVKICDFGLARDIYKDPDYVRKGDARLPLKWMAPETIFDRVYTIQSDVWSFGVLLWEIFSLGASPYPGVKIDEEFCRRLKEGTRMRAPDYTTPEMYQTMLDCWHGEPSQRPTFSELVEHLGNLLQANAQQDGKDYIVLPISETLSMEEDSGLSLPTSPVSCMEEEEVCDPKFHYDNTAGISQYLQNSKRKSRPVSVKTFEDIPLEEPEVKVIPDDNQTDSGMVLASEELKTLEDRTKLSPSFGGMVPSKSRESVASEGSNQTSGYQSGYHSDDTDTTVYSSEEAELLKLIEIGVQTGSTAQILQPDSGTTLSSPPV
T2 sequence (P10721 whole entry): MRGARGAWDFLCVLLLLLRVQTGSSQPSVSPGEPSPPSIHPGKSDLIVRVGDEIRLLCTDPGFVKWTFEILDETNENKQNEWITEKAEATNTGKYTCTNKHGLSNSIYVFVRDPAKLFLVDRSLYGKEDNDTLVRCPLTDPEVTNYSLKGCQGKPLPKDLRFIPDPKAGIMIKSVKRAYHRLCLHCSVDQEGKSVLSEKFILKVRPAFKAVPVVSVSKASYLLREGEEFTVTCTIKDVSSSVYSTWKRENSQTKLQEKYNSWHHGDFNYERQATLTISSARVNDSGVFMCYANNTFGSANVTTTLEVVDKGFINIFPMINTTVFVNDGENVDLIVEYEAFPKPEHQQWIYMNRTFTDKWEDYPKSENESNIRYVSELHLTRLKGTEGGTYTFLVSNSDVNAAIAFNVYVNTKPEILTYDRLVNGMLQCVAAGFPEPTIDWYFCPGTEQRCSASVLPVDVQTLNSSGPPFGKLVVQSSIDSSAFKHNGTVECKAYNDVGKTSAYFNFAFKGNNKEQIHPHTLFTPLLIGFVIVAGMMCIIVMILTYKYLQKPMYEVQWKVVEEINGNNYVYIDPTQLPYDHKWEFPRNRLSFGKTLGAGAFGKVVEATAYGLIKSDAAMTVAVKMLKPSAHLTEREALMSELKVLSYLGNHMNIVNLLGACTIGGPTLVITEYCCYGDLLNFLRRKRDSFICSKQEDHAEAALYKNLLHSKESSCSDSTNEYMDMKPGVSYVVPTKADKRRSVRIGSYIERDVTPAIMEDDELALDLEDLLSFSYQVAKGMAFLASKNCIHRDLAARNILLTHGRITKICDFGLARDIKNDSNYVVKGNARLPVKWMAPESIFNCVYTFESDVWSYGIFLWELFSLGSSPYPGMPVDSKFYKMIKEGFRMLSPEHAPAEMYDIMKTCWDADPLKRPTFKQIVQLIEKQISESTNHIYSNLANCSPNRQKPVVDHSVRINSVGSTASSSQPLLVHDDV
T1 sequence (Q96GD4 whole entry): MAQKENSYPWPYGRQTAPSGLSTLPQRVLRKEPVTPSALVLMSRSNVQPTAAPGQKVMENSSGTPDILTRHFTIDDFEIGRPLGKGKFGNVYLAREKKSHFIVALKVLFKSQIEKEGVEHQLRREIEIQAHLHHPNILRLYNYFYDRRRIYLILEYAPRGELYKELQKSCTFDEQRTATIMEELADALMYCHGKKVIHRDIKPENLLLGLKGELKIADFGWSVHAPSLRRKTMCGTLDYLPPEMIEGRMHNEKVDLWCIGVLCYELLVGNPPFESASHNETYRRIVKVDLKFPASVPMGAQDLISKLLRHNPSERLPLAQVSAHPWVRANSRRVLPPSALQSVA

O=C1Nc2ccccc2/C1=C/c1ccc(N2CCN(C(=O)CCCl)CC2)cc1
IC50 [1]: 12.7 µM
inhibition [2]: 14.4%
IC50 [3]: 2.76 µM
Activity [4]: Active
IC50 [5]: 3.04 µM
inhibition [6]: 76%
IC50 [7]: > 30 µM
IC50 [8]: 0.071 µM
Activity [9]: 60.98%
inhibition [10]: 14.7%
Activity [11]: 67.22%
Activity [12]: 26.45%
inhibition [13]: 62.6%
IC50 [14]: 0.587 µM
Activity [15]: 54.9%
inhibition [16]: 56.4%
inhibition [17]: 24.3%
inhibition [18]: 42.4%
inhibition [19]: 19.1%
Activity [20]: Active
IC50 [21]: 2.85 µM
Activity [22]: 20.43%
inhibition [23]: 53.5%
inhibition [24]: 6%
IC50 [25]: 3.39 µM
IC50 [26]: 20.1 µM
Activity [27]: Active
Activity [28]: 66.63%
inhibition [29]: 88.3%
Activity [30]: 49.21%
Activity [31]: Active
Activity [32]: Active
inhibition [33]: 13.6%
inhibition [34]: 31.9%
Activity [35]: 59.46%
inhibition [36]: 57.6%
Activity [37]: Active
inhibition [38]: 46.7%
inhibition [39]: 11.8%
Activity [40]: 56.47%
inhibition [41]: 3.56%
inhibition [42]: 20%
